How the values were obtained:
Nucleic Acid = test: Ratio of drug level in liver to plasma in female Sprague-Dawley rat at 10 mg/kg, iv administered as bolus dose measured after 1 hr by liquid scintillation counting analysis; assay type: ADME, organism-based; design: dose 10 mg/kg, route intravenous; details: other tissue
Outline: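 Rats received a single iv bolus of the [35S]-labelled prodrug via tail vein in 25% PEG 400/75% saline, 5 ml/kg. Liver (solubilised homogenate) and plasma (EDTA blood, retro-orbital, just before necropsy) were taken at 1, 4 and 24 h and counted by liquid scintillation. The liver/plasma concentration ratio is the mean at each time point, from nine male and nine female rats.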

[1] = Drug excretion in female Sprague-Dawley rat urine at 10 mg/kg, iv administered as bolus dose measured at 0 to 1 hr post-dose by liquid scintillation counting analysis; assay type: ADME, organism-based; design: dose 10 mg/kg, route intravenous; details: in vivo
Outline: (§1)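 Single [³⁵S]-prodrug dose to rats, i.v. tail-vein bolus (PEG 400/saline vehicle) or oral gavage (citric acid buffer pH 2.5), 5 ml/kg. Urine and feces collected ~1, 4 and 24 h postdose. Radioactivity counted by liquid scintillation and expressed as % of administered dose. Mean and S.D. from nine rats per sex.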

[2] = Drug excretion in male Sprague-Dawley rat feces at 10 mg/kg, po administered as single dose measured at 0 to 1 hr post-dose by liquid scintillation counting analysis; assay type: ADME, organism-based; design: dose 10 mg/kg, route oral; details: in vivo; outline: as §1
[3] = Drug excretion in female Sprague-Dawley rat urine at 10 mg/kg, po administered as single dose measured at 0 to 24 hrs post-dose by liquid scintillation counting analysis; assay type: ADME, organism-based; design: dose 10 mg/kg, route oral; details: in vivo; outline: as §1
[4] = Drug excretion in male Sprague-Dawley rat urine at 10 mg/kg, iv administered as bolus dose measured at 1 to 4 hrs post-dose by liquid scintillation counting analysis; assay type: ADME, organism-based; design: dose 10 mg/kg, route intravenous; details: in vivo; outline: as §1
[5] = Drug excretion in female Sprague-Dawley rat urine at 10 mg/kg, iv administered as bolus dose measured at 1 to 4 hrs post-dose by liquid scintillation counting analysis; assay type: ADME, organism-based; design: dose 10 mg/kg, route intravenous; details: in vivo; outline: as §1
[6] = Drug excretion in male Sprague-Dawley rat urine at 10 mg/kg, po administered as single dose measured at 0 to 24 hrs post-dose by liquid scintillation counting analysis; assay type: ADME, organism-based; design: dose 10 mg/kg, route oral; details: in vivo; outline: as §1
Rattus norvegicus [7] = test: Drug recovery in female Sprague-Dawley rat at 10 mg/kg, po administered as single dose measured after 24 hrs by liquid scintillation counting analysis; assay type: ADME, organism-based; design: dose 10 mg/kg, route oral; details: in vivo
Outline: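 Rats got a single i.v. bolus or oral gavage dose of [³⁵S]-prodrug at 5 ml/kg over a 24 h study. Radioactivity in blood, tissues, carcass, urine and feces measured by liquid scintillation counting. Total recovery given as % of administered dose at 24 h.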

Liver = test: Drug uptake in Sprague-Dawley rat liver at 10 mg/kg, iv administered as bolus dose measured at 1 to 24 hrs post-dose by liquid scintillation counting analysis; assay type: ADME, organism-based; design: dose 10 mg/kg, route intravenous; details: in vivo
Outline: (§2)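 [35S]-labelled prodrug given once to rats, iv bolus via tail vein (25% PEG 400/75% saline) or oral gavage (0.05 M citric acid buffer, pH 2.5), 5 ml/kg. Rats euthanised at 1, 4 or 24 h. Liver, lung, kidney, heart, brain, spleen, tail and retro-orbital plasma were collected. Samples were homogenised and solubilised, and radioactivity was counted by liquid scintillation. Values are µg-equivalent/ml or g and % of dose.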

[8] = Drug excretion in female Sprague-Dawley rat feces at 10 mg/kg, po administered as single dose measured at 4 to 24 hrs post-dose by liquid scintillation counting analysis; assay type: ADME, organism-based; design: dose 10 mg/kg, route oral; details: in vivo; outline: as §1
[9] = Drug excretion in male Sprague-Dawley rat urine at 10 mg/kg, iv administered as bolus dose measured at 4 to 24 hrs post-dose by liquid scintillation counting analysis; assay type: ADME, organism-based; design: dose 10 mg/kg, route intravenous; details: in vivo; outline: as §1
[10] = Drug excretion in male Sprague-Dawley rat urine at 10 mg/kg, po administered as single dose measured at 1 to 4 hrs post-dose by liquid scintillation counting analysis; assay type: ADME, organism-based; design: dose 10 mg/kg, route oral; details: in vivo; outline: as §1
[11] = Drug excretion in male Sprague-Dawley rat feces at 10 mg/kg, po administered as single dose measured at 4 to 24 hrs post-dose by liquid scintillation counting analysis; assay type: ADME, organism-based; design: dose 10 mg/kg, route oral; details: in vivo; outline: as §1
[12] = Drug excretion in male Sprague-Dawley rat feces at 10 mg/kg, iv administered as bolus dose measured at 4 to 24 hrs post-dose by liquid scintillation counting analysis; assay type: ADME, organism-based; design: dose 10 mg/kg, route intravenous; details: in vivo; outline: as §1
[13] = Drug excretion in female Sprague-Dawley rat feces at 10 mg/kg, po administered as single dose measured at 0 to 1 hr post-dose by liquid scintillation counting analysis; assay type: ADME, organism-based; design: dose 10 mg/kg, route oral; details: in vivo; outline: as §1
Spleen = test: Drug uptake in Sprague-Dawley rat spleen at 10 mg/kg, iv administered as bolus dose measured at 1 to 24 hrs post-dose by liquid scintillation counting analysis; assay type: ADME, organism-based; design: dose 10 mg/kg, route intravenous; details: in vivo; outline: as §2
Lung = test: Drug uptake in Sprague-Dawley rat lung at 10 mg/kg, iv administered as bolus dose measured at 1 to 24 hrs post-dose by liquid scintillation counting analysis; assay type: ADME, organism-based; design: dose 10 mg/kg, route intravenous; details: in vivo; outline: as §2
Rattus norvegicus [14] = test: AUC in male Sprague-Dawley rat at 10 mg/kg, iv administered as bolus dose by liquid scintillation counting analysis; assay type: ADME, organism-based, Plasma; design: dose 10 mg/kg, route intravenous; details: in vivo
Outline: (§3)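 Single dose of [³⁵S]-labelled prodrug to rats, i.v. tail-vein bolus in 25% PEG 400/75% saline or oral gavage in 0.05 M citric acid buffer pH 2.5, 5 ml/kg. Retro-orbital blood into EDTA at 1, 4 or 24 h; plasma by centrifugation. Radioactivity by liquid scintillation counting as µg-Eq/ml. Noncompartmental sparse-sampling analysis gives Cmax and AUC; nine rats per sex.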

Kidney = test: Drug uptake in Sprague-Dawley rat kidney at 10 mg/kg, po administered as single dose measured at 4 hrs post-dose by liquid scintillation counting analysis; assay type: ADME, organism-based; design: dose 10 mg/kg, route oral; details: in vivo; outline: as §2
[15] = Drug excretion in male Sprague-Dawley rat urine at 10 mg/kg, iv administered as bolus dose measured at 0 to 24 hrs post-dose by liquid scintillation counting analysis; assay type: ADME, organism-based; design: dose 10 mg/kg, route intravenous; details: in vivo; outline: as §1
Rattus norvegicus [16] = test: Terminal half life in male Sprague-Dawley rat at 10 mg/kg, iv administered as bolus dose by liquid scintillation counting analysis; assay type: ADME, organism-based; design: dose 10 mg/kg, route intravenous; details: in vivo
Outline: (§4)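 Radioactivity in plasma from rats given a single [35S]-labelled dose, iv (tail vein, 25% PEG 400/75% saline) or oral gavage (0.05 M citric acid, pH 2.5), sampled at 1, 4 and 24 h, measured by liquid scintillation as µg-Eq/ml. Elimination t1/2 and Tmax were derived by noncompartmental analysis with sparse sampling, from nine male and nine female rats.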

[17] = Drug excretion in female Sprague-Dawley rat feces at 10 mg/kg, po administered as single dose measured at 0 to 24 hrs post-dose by liquid scintillation counting analysis; assay type: ADME, organism-based; design: dose 10 mg/kg, route oral; details: in vivo; outline: as §1
[18] = Drug excretion in male Sprague-Dawley rat feces at 10 mg/kg, iv administered as bolus dose measured at 0 to 24 hrs post-dose by liquid scintillation counting analysis; assay type: ADME, organism-based; design: dose 10 mg/kg, route intravenous; details: in vivo; outline: as §1
[19] = Drug excretion in male Sprague-Dawley rat feces at 10 mg/kg, iv administered as bolus dose measured at 1 to 4 hrs post-dose by liquid scintillation counting analysis; assay type: ADME, organism-based; design: dose 10 mg/kg, route intravenous; details: in vivo; outline: as §1
Rattus norvegicus [20] = test: Tmax in male Sprague-Dawley rat at 10 mg/kg, po administered as single dose by liquid scintillation counting analysis; assay type: ADME, organism-based; design: dose 10 mg/kg, route oral; details: in vivo; outline: as §4
Rattus norvegicus [21] = test: Cmax in female Sprague-Dawley rat at 10 mg/kg, iv administered as bolus dose by liquid scintillation counting analysis; assay type: ADME, organism-based; design: dose 10 mg/kg, route intravenous; details: in vivo; outline: as §3

## CO[C@@H]1[C@H](OP(=O)(OC[C@H]2O[C@@H](n3cnc4c(N)ncnc43)C[C@@H]2O)[35S]COC(=O)OC(C)C)[C@@H](CO)O[C@H]1n1ccc(=O)[nH]c1=O (stereo partly specified)
Nucleic Acid
  Ratio: 3.89
[1]
  Drug excretion: 15.81%
[2]
  Drug excretion: 0.01%
[3]
  Drug excretion: 36.88%
[4]
  Drug excretion: 11.33%
[5]
  Drug excretion: 6.34%
[6]
  Drug excretion: 34.59%
Rattus norvegicus [7]
  Drug recovery: 80.4%
Liver
  Drug uptake: Active
[8]
  Drug excretion: 2.68%
[9]
  Drug excretion: 29.6%
[10]
  Drug excretion: 0.86%
[11]
  Drug excretion: 35.71%
[12]
  Drug excretion: 16.9%
[13]
  Drug excretion: 0.02%
Spleen
  Drug uptake: <= 0.5%
Lung
  Drug uptake: Active
Rattus norvegicus [14]
  AUC: 53.58 ugequiv.h/ml
Kidney
  Drug uptake: Active
[15]
  Drug excretion: 56.15%
Rattus norvegicus [16]
  beta t1/2: 7.8 h
[17]
  Drug excretion: 2.72%
[18]
  Drug excretion: 16.9%
[19]
  Drug excretion: 0.01%
Rattus norvegicus [20]
  Tmax: 4 h
Rattus norvegicus [21]
  Cmax: 4.49 ugequiv/ml

Reference: ChEMBL document CHEMBL3526154, “Metabolism, pharmacokinetics, tissue distribution, and stability studies of the prodrug analog of an anti-hepatitis B virus dinucleoside phosphorothioate” (Drug Metab Dispos, 2012)
